Test results reported in ChEMBL document CHEMBL4610044, “Synthesis and biological evaluation of novel indole-pyrazoline hybrid derivatives as potential topoisomerase 1 inhibitors” (Bioorg Med Chem Lett, 2020).
The source made the active and inactive calls. The rule behind the calls is not given here.

Assays:
[1] = molecular target: T1, DNA topoisomerase 1 (Homo sapiens) (UniProt P11387); test: Poison activity at Top1 (unknown origin) assessed as decrease in relaxed supercoiled DNA at 25 uM by […] based agarose gel electrophoresis relative to control; parameters: scale not given: the % may be the effect or the level left
T1 sequence (whole entry): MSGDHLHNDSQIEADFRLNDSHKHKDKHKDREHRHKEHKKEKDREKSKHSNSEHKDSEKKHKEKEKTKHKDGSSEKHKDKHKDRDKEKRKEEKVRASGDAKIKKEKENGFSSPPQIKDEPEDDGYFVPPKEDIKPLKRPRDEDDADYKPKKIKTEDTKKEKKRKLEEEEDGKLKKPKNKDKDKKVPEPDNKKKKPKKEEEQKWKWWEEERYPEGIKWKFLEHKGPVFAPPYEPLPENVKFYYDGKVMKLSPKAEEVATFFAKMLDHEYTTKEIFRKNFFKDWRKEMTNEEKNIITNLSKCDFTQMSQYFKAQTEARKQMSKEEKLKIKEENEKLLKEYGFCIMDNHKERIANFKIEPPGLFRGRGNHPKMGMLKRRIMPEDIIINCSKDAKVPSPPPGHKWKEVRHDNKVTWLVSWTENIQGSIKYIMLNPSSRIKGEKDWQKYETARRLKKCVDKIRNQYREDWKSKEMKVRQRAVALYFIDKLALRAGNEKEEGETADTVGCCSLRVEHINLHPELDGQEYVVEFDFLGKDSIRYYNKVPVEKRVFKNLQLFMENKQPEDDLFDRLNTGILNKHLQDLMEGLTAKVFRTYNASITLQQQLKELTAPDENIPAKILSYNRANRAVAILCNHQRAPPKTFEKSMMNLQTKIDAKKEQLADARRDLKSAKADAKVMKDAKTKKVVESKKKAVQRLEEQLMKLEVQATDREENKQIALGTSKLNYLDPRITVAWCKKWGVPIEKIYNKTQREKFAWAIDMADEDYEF

Supercoiled DNA [2] = test: Binding affinity to supercoiled DNA (unknnown origin) at 50 uM by SPR assay; format: nucleic-acid assay
[3] = molecular target: T1, DNA topoisomerase 1 (Homo sapiens); test: Poison activity at Top1 (unknown origin) assessed as decrease in relaxed supercoiled DNA at 300 uM
Procedure, shortened: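 The screen used a Top1-mediated relaxation assay, with compounds at 300 µM and camptothecin as positive control. Supercoiled and relaxed/Top1-bound DNA were resolved as separate bands on agarose gel.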

Supercoiled DNA [4] = test: Binding affinity to supercoiled DNA (unknown origin) by SPR assay; format: nucleic-acid assay
DNA = test: Binding affinity at Escherichia coli pBR322 DNA assessed as unwinding of supercoiled DNA incubated for 30 mins in presence of topoisomerase 1 by agarose gel based electrophoresis; format: nucleic-acid assay
[5] = molecular target: T1, DNA topoisomerase 1 (Homo sapiens); test: Poison activity at Top1 (unknown origin) assessed as increase in supercoiled DNA at 125 uM by ethidium bromide staining based agarose gel electrophoresis relative to control
[6] = molecular target: T1, DNA topoisomerase 1 (Homo sapiens); test: Poison activity at Top1 (unknown origin) assessed as increase in supercoiled DNA by ethidium bromide staining based agarose gel electrophoresis
Procedure, shortened: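 In a semi-quantitative Top1 relaxation assay, compound was tested at several concentrations, including 25 and 125 µM, and camptothecin at 1, 5, 25 and 125 µM. Supercoiled DNA was quantified from gel bands as a percentage of total DNA.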

[7] = molecular target: T1, DNA topoisomerase 1 (Homo sapiens); test: Poison activity at Top1 (unknown origin) assessed as increase in supercoiled DNA at 25 uM by […] relative to control

Row | Compound | Activity [1] | Activity (Supercoiled DNA [2]) | other results
1 | O=S(=O)(c1ccccc1)n1cc(C2=NN(c3ccccc3)C(c3ccccc3Br)C2)c2ccccc21 (stereo not drawn) | < 40% | inactive | 
2 | O=S(=O)(c1cccc2ccccc12)n1cc(C2=NN(c3ccccc3)C(c3cccc4ccccc34)C2)c2ccccc21 (stereo not drawn) | < 40% | inactive | 
3 | COc1ccc(C2CC(c3cn(S(=O)(=O)c4cccc5ccccc45)c4ccccc34)=NN2c2ccccc2)cc1 (stereo not drawn) | < 40% | inactive | 
4 | Cc1ccc(S(=O)(=O)n2cc(C3=NN(c4ccccc4)C(c4ccccc4)C3)c3ccccc32)cc1 (stereo not drawn) | 40 to 79% | inactive | 
5 | Cc1ccc(S(=O)(=O)n2cc(C3=NN(c4ccccc4)C(c4cccc5ccccc45)C3)c3ccccc32)cc1 (stereo not drawn) | 40 to 79% | inactive | 
6 | O=S(=O)(c1cccc2ccccc12)n1cc(C2=NN(c3ccccc3)C(c3ccccc3)C2)c2ccccc21 (stereo not drawn) | < 40% | inactive | 
7 | Cc1ccc(C2CC(c3cn(S(=O)(=O)c4ccccc4)c4ccccc34)=NN2c2ccccc2)cc1 (stereo not drawn) | < 40% | inactive | Activity [3]: Active
8 | O=S(=O)(c1ccccc1)n1cc(C2=NN(c3ccccc3)C(c3ccccc3)C2)c2ccccc21 (stereo not drawn) | 40 to 79% | inactive | 
9 | Brc1ccccc1C1CC(c2c[nH]c3ccccc23)=NN1c1ccccc1 (stereo not drawn) | < 40% | inactive | Activity [3]: Active
10 | Cc1ccc(S(=O)(=O)n2cc(C3=NN(c4ccccc4)C(c4ccccc4Br)C3)c3ccccc32)cc1 (stereo not drawn) | < 40% | inactive | 
11 | COc1ccc(C2CC(c3cn(S(=O)(=O)c4ccccc4)c4ccccc34)=NN2c2ccccc2)cc1 (stereo not drawn) | 40 to 79% | inactive | 
12 | O=[N+]([O-])c1cccc(C2CC(c3cn(S(=O)(=O)c4ccccc4)c4ccccc34)=NN2c2ccccc2)c1 (stereo not drawn) | < 40% | inactive | 
13 | COc1cc(C2CC(c3cn(S(=O)(=O)c4ccc(C)cc4)c4ccccc34)=NN2c2ccccc2)cc(OC)c1OC (stereo not drawn) | 40 to 79% | inactive | 
14 | COc1ccc(C2CC(c3cn(S(=O)(=O)c4ccc(C)cc4)c4ccccc34)=NN2c2ccccc2)cc1 (stereo not drawn) | < 40% | inactive | 
15 | O=S(=O)(c1ccccc1)n1cc(C2=NN(c3ccccc3)C(c3ccc(Cl)cc3)C2)c2ccccc21 (stereo not drawn) | < 40% | inactive | 
16 | CC(C)c1ccc(C2CC(c3cn(S(=O)(=O)c4ccccc4)c4ccccc34)=NN2c2ccccc2)cc1 (stereo not drawn) | 40 to 79% | inactive | 
17 | O=S(=O)(c1cccc2ccccc12)n1cc(C2=NN(c3ccccc3)C(c3ccc(Cl)cc3)C2)c2ccccc21 (stereo not drawn) | < 40% | inactive | 
18 | CC(C)c1ccc(C2CC(c3cn(S(=O)(=O)c4cccc5ccccc45)c4ccccc34)=NN2c2ccccc2)cc1 (stereo not drawn) | 40 to 79% | inactive | 
19 | CC[n+]1c(-c2ccccc2)c2cc(N)ccc2c2ccc(N)cc21 [HOMIDIUM BROMIDE] |  |  | Kd (Supercoiled DNA [4]): 1.2 µM; Activity (DNA): Active
20 | O=S(=O)(c1cccc2ccccc12)n1cc(C2=NN(c3ccccc3)C(c3ccccc3Br)C2)c2ccccc21 (stereo not drawn) | < 40% | inactive | 
21 | CC[C@@]1(O)C(=O)OCc2c1cc1n(c2=O)Cc2cc3ccccc3nc2-1 |  |  | Activity [5]: 48%
22 | Cc1ccc(S(=O)(=O)n2cc(C3=NN(c4ccccc4)C(c4ccc(C(C)C)cc4)C3)c3ccccc32)cc1 (stereo not drawn) | < 40% | inactive | 
23 | COc1cc(C2CC(c3cn(S(=O)(=O)c4ccccc4)c4ccccc34)=NN2c2ccccc2)cc(OC)c1OC (stereo not drawn) | 40 to 79% | inactive | 
24 | O=S(=O)(c1ccccc1)n1cc(C2=NN(c3ccccc3)C(c3cccc4ccccc34)C2)c2ccccc21 (stereo not drawn) | > 80% | inactive | Activity [6]: Dose-dependent effect; Activity [7]: 61%; Activity [5]: 74%; Activity (DNA): inactive
